{"source": "ChEMBL document CHEMBL1151224", "about": "“Geranylgeraniol-type diterpenoids, boletinins A-J, from Boletinus cavipes as inhibitors of superoxide anion generation in macrophage cells” (J Nat Prod, 2004)", "key": {"Macrophage [1]": {"test_system": "Macrophage", "assay": "Radical scavenging activity in CD mouse macrophages assessed as inhibition of superoxide anion generation at 25 uM relative to control", "assay_type": "functional", "how_it_was_run": "(§1)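 Superoxide anion (O2•-) generation was measured in macrophage cells stimulated with the tumor promoter 12-O-tetradecanoylphorbol-13-acetate (TPA), and test samples were evaluated for suppression of this TPA-induced generation.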"}, "Macrophage [2]": {"test_system": "Macrophage", "assay": "Radical scavenging activity in CD mouse macrophages assessed as inhibition of superoxide anion generation at 50 uM relative to control", "assay_type": "functional", "how_it_was_run": "as §1"}, "[3]": {"target": "T1, Xanthine dehydrogenase/oxidase (Homo sapiens, UniProt P47989)", "T1 sequence (P47989 whole entry)": "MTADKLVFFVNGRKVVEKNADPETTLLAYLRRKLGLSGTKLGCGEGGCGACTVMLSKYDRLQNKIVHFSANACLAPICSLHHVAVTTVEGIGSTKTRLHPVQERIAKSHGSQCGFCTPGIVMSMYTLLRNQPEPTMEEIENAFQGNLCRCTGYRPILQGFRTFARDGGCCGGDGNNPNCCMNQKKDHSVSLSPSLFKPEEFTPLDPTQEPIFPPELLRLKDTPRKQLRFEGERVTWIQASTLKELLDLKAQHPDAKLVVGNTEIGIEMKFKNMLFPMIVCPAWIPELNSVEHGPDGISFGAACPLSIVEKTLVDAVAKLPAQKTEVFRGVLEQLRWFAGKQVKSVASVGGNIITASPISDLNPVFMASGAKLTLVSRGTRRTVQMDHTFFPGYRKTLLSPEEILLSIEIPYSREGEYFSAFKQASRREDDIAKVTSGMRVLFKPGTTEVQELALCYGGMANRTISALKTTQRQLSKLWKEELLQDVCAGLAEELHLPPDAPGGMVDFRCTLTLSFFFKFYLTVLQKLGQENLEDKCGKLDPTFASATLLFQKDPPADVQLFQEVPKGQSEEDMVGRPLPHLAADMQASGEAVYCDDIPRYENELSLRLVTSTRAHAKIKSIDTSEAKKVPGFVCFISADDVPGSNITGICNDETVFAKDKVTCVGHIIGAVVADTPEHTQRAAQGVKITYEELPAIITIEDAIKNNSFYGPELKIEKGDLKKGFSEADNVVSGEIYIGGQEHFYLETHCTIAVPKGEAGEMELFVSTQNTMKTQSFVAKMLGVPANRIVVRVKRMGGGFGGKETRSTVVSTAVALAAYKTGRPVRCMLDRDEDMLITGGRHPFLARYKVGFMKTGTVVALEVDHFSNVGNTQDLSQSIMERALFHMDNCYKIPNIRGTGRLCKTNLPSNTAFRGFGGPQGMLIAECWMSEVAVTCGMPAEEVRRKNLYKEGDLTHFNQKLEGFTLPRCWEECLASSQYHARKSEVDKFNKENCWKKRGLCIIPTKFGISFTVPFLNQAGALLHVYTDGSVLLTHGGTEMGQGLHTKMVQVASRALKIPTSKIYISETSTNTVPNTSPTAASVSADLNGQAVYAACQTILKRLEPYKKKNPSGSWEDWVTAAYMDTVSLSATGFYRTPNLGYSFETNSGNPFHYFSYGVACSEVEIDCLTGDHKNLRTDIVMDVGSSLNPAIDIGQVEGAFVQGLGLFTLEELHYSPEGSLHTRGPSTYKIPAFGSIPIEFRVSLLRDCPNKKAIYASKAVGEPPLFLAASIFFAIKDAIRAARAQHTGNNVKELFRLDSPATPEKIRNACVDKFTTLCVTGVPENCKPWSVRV", "assay": "Inhibition of XOD at 125 uM relative to control"}, "[4]": {"assay": "Cytotoxicity against CD mouse macrophages assessed as cell viability at 50 uM by trypan blue exclusion test", "assay_type": "cell-based, Macrophage", "conditions": "read-out: Activity"}, "[5]": {"target": "T1, Xanthine dehydrogenase/oxidase", "assay": "Inhibition of XOD at 25 uM relative to control"}}, "data": [{"smiles": "O=c1c(O)c(-c2ccc(O)c(O)c2)oc2cc(O)cc(O)c12", "note": "[QUERCETIN]", "values": [{"measurement": "inhibition at 25 µM", "setting": "Macrophage [1]", "result": 19, "unit": "%"}, {"measurement": "inhibition at 50 µM", "setting": "Macrophage [2]", "result": 28, "unit": "%"}, {"measurement": "inhibition at 125 µM", "setting": "[3]", "result": 72, "unit": "%"}, {"measurement": "viability at 50 µM", "setting": "[4]", "result": 101, "unit": "%"}, {"measurement": "inhibition at 25 µM", "setting": "[5]", "result": 31, "unit": "%"}]}]}
